Data from ChEMBL document CHEMBL4689842, “EUbOPEN Chemogenomics Library wave 1” (2021).

Tested on: U2OS
Test: Multiplex assay against U2OS
Type: toxicity, cell-based
Details: human
Outline: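 Values for tubulin, mitochondrial-mass and membrane-permeability phenotypes are per cents of cells with healthy nuclei. These cells were identified by CellPathfinder machine-learning gating of live cells that had been stained at seeding with Hoechst33342, BioTracker Green Microtubule Cytoskeleton Dye, MitoTracker Red and Annexin V Alexa Fluor 680 and imaged on a CQ1 microscope at 37°C and 5% CO2 after compound addition. The gating first set Hoechst high-intensity objects apart from normal cells, then split normal cells into healthy, pyknosed or fragmented nuclei, and pyknosed cells into mitotic or apoptotic.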

[1] = 12 h, 1 µM, compound concentration 1 uM, replicate 1
[2] = 12 h, 1 µM, compound concentration 1 uM, replicate 2
[3] = 12 h, 10 µM, compound concentration 10 uM, replicate 1
[4] = 12 h, 10 µM, compound concentration 10 uM, replicate 2
[5] = 24 h, 1 µM, compound concentration 1 uM, replicate 1
[6] = 24 h, 1 µM, compound concentration 1 uM, replicate 2
[7] = 24 h, 10 µM, compound concentration 10 uM, replicate 1
[8] = 24 h, 10 µM, compound concentration 10 uM, replicate 2
[9] = 48 h, 1 µM, compound concentration 1 uM, replicate 1
[10] = 48 h, 1 µM, compound concentration 1 uM, replicate 2
[11] = 48 h, 10 µM, compound concentration 10 uM, replicate 1
[12] = 48 h, 10 µM, compound concentration 10 uM, replicate 2

SMILES: O=C(Nc1ccc(-n2nc(-c3cccnc3)cc2C(F)(F)F)cn1)c1ccc(-c2ccccc2)c(F)c1 [BI 2049]
- Population Apoptotic (%) [1]: 63%
- Population Fragmented Nuclei (%) [1]: 12%
- Population Healthy Nuclei (%) [1]: 74%
- Population Hoechst High Intensity Objects (%) [1]: 12%
- Population Membrane Permeable-Phenotype (%) [1]: 6%
- Population Mitochondria Different-Phenotype (%) [1]: 10%
- Population Mitotic Cells (%) [1]: 36%
- Population Normal (%) [1]: 87%
- Population Pyknosed Nuclei (%) [1]: 12%
- Population Tubulin-Different-Phenotype (%) [1]: 12%
- Total Cell Count [1]: 99
- Population Apoptotic (%) [2]: 50%
- Population Fragmented Nuclei (%) [2]: 4%
- Population Healthy Nuclei (%) [2]: 85%
- Population Hoechst High Intensity Objects (%) [2]: 8%
- Population Membrane Permeable-Phenotype (%) [2]: 3%
- Population Mitochondria Different-Phenotype (%) [2]: 7%
- Population Mitotic Cells (%) [2]: 50%
- Population Normal (%) [2]: 91%
- Population Pyknosed Nuclei (%) [2]: 9%
- Population Tubulin-Different-Phenotype (%) [2]: 44%
- Total Cell Count [2]: 69
- Population Apoptotic (%) [3]: 30%
- Population Fragmented Nuclei (%) [3]: 13%
- Population Healthy Nuclei (%) [3]: 69%
- Population Hoechst High Intensity Objects (%) [3]: 9%
- Population Membrane Permeable-Phenotype (%) [3]: 6%
- Population Mitochondria Different-Phenotype (%) [3]: 24%
- Population Mitotic Cells (%) [3]: 70%
- Population Normal (%) [3]: 90%
- Population Pyknosed Nuclei (%) [3]: 17%
- Population Tubulin-Different-Phenotype (%) [3]: 35%
- Total Cell Count [3]: 129
- Population Apoptotic (%) [4]: 0%
- Population Fragmented Nuclei (%) [4]: 18%
- Population Healthy Nuclei (%) [4]: 81%
- Population Hoechst High Intensity Objects (%) [4]: 6%
- Population Membrane Permeable-Phenotype (%) [4]: 4%
- Population Mitochondria Different-Phenotype (%) [4]: 12%
- Population Mitotic Cells (%) [4]: 0%
- Population Normal (%) [4]: 93%
- Population Pyknosed Nuclei (%) [4]: 0%
- Population Tubulin-Different-Phenotype (%) [4]: 8%
- Total Cell Count [4]: 65
- Population Apoptotic (%) [5]: 60%
- Population Fragmented Nuclei (%) [5]: 8%
- Population Healthy Nuclei (%) [5]: 79%
- Population Hoechst High Intensity Objects (%) [5]: 5%
- Population Membrane Permeable-Phenotype (%) [5]: 3%
- Population Mitochondria Different-Phenotype (%) [5]: 6%
- Population Mitotic Cells (%) [5]: 40%
- Population Normal (%) [5]: 94%
- Population Pyknosed Nuclei (%) [5]: 11%
- Population Tubulin-Different-Phenotype (%) [5]: 13%
- Total Cell Count [5]: 136
- Population Apoptotic (%) [6]: 25%
- Population Fragmented Nuclei (%) [6]: 7%
- Population Healthy Nuclei (%) [6]: 83%
- Population Hoechst High Intensity Objects (%) [6]: 7%
- Population Membrane Permeable-Phenotype (%) [6]: 4%
- Population Mitochondria Different-Phenotype (%) [6]: 9%
- Population Mitotic Cells (%) [6]: 75%
- Population Normal (%) [6]: 92%
- Population Pyknosed Nuclei (%) [6]: 8%
- Population Tubulin-Different-Phenotype (%) [6]: 37%
- Total Cell Count [6]: 96
- Population Apoptotic (%) [7]: 34%
- Population Fragmented Nuclei (%) [7]: 10%
- Population Healthy Nuclei (%) [7]: 71%
- Population Hoechst High Intensity Objects (%) [7]: 5%
- Population Membrane Permeable-Phenotype (%) [7]: 6%
- Population Mitochondria Different-Phenotype (%) [7]: 21%
- Population Mitotic Cells (%) [7]: 65%
- Population Normal (%) [7]: 94%
- Population Pyknosed Nuclei (%) [7]: 18%
- Population Tubulin-Different-Phenotype (%) [7]: 19%
- Total Cell Count [7]: 135
- Population Apoptotic (%) [8]: 0%
- Population Fragmented Nuclei (%) [8]: 11%
- Population Healthy Nuclei (%) [8]: 84%
- Population Hoechst High Intensity Objects (%) [8]: 3%
- Population Membrane Permeable-Phenotype (%) [8]: 4%
- Population Mitochondria Different-Phenotype (%) [8]: 13%
- Population Mitotic Cells (%) [8]: 100%
- Population Normal (%) [8]: 96%
- Population Pyknosed Nuclei (%) [8]: 3%
- Population Tubulin-Different-Phenotype (%) [8]: 10%
- Total Cell Count [8]: 82
- Population Apoptotic (%) [9]: 33%
- Population Fragmented Nuclei (%) [9]: 9%
- Population Healthy Nuclei (%) [9]: 82%
- Population Hoechst High Intensity Objects (%) [9]: 5%
- Population Mitochondria Different-Phenotype (%) [9]: 12%
- Population Mitotic Cells (%) [9]: 66%
- Population Normal (%) [9]: 94%
- Population Pyknosed Nuclei (%) [9]: 7%
- Population Tubulin-Different-Phenotype (%) [9]: 10%
- Total Cell Count [9]: 200
- Population Apoptotic (%) [10]: 22%
- Population Fragmented Nuclei (%) [10]: 2%
- Population Healthy Nuclei (%) [10]: 91%
- Population Hoechst High Intensity Objects (%) [10]: 3%
- Population Membrane Permeable-Phenotype (%) [10]: 1%
- Population Mitochondria Different-Phenotype (%) [10]: 10%
- Population Mitotic Cells (%) [10]: 77%
- Population Normal (%) [10]: 96%
- Population Pyknosed Nuclei (%) [10]: 6%
- Population Tubulin-Different-Phenotype (%) [10]: 41%
- Total Cell Count [10]: 146
- Population Apoptotic (%) [11]: 63%
- Population Fragmented Nuclei (%) [11]: 8%
- Population Healthy Nuclei (%) [11]: 74%
- Population Hoechst High Intensity Objects (%) [11]: 3%
- Population Membrane Permeable-Phenotype (%) [11]: 7%
- Population Mitochondria Different-Phenotype (%) [11]: 13%
- Population Mitotic Cells (%) [11]: 36%
- Population Normal (%) [11]: 96%
- Population Pyknosed Nuclei (%) [11]: 17%
- Population Tubulin-Different-Phenotype (%) [11]: 11%
- Total Cell Count [11]: 181
- Population Apoptotic (%) [12]: 11%
- Population Fragmented Nuclei (%) [12]: 7%
- Population Healthy Nuclei (%) [12]: 85%
- Population Hoechst High Intensity Objects (%) [12]: 2%
- Population Membrane Permeable-Phenotype (%) [12]: 3%
- Population Mitochondria Different-Phenotype (%) [12]: 11%
- Population Mitotic Cells (%) [12]: 88%
- Population Normal (%) [12]: 97%
- Population Pyknosed Nuclei (%) [12]: 7%
- Population Tubulin-Different-Phenotype (%) [12]: 6%
- Total Cell Count [12]: 128
